Bioassay records as filed in PubChem BioAssay.
TDP2 absorb – blocks human TDP2 phosphodiesterase activity; 370,000 tested, 0.34% active; inhibition, % at 12.8 µM; O95551; recombinant TDP2, T5PNP hydrolysis, p-nitrophenol absorbance 415 nm;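 active = inhibition above the mean of all tested compounds plus 3 SD, set per campaign, cut at about 25% in these data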;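 note: 0% = DMSO with enzyme and 100% = buffer with substrate but no TDP2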
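Material: recombinant human TDP2; quantity: TDP2 enzyme at 120 nM final; medium: Tris-HCl pH 7.5 with MgCl2; compound: single concentration, 12.8 µM nominal, with 1% DMSO; incubation: 2 h enzyme incubation at 37 °C; signal: epi absorbance; measure: percent inhibition; benchmarks: high control without enzyme, low control DMSO plus TDP2; repeats: singlicate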
HTRA1 inhibitor – blocks human HTRA1 serine peptidase; Q92743; recombinant HTRA1, FP-rhodamine activity-based probe, fluorescence polarization; inhibition, % at 5.96 µM; 340,000 tested, 0.5% active; AID 504803; in the data active = inhibition above about 36%;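 note: 0% = enzyme with DMSO and 100% = wells lacking enzyme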
Target sequence (Q92743 whole entry, looked up): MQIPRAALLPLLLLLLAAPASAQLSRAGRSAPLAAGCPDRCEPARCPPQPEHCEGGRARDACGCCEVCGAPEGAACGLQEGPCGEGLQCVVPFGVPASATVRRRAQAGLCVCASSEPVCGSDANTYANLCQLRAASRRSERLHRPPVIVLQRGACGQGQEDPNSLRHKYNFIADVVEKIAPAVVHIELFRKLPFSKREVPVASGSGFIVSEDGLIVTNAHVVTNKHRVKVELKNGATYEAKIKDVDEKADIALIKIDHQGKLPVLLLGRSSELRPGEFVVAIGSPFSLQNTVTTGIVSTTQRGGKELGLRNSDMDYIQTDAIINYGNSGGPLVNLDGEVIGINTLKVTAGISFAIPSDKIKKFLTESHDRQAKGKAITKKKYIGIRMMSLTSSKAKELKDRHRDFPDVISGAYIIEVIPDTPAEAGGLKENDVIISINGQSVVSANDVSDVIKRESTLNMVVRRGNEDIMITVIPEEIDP
mABHD4 FP – inhibits mouse alpha/beta hydrolase domain 4; AID 720543; inhibition, % at 8.92 µM; Q8VD66; 370,000 tested, 0.54% active; purified mABHD4, FP-Rh probe fluorescence polarization;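 active = inhibition exceeding the mean over every tested compound plus 3 SD, cut at about 30% in these data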;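 note: 0% = plate median of compound wells and 100% = S159A mutant with DMSO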
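Test system: mABHD4 protein; Read-out basis: % inhibition; Incubation: 45 min + 60 min at 25 °C; Repeats: single replicate; Technique: fluorescence polarization with parallel and perpendicular emission, 525/598 nm; Compound: 8.92 µM, single dose; Benchmarks: full inhibition S159A mutant plus DMSO, zero as sample-well median.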
LEDGF integ inh – blocks HIV-1 LEDGF/p75-dependent DNA integration; TR-FRET IN-LEDGF/p75 DNA integration, Eu/Cy5; inhibition, % at 3.7 µM; 370,000 tested, 0.64% active; AID 743269;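 active = inhibition above the screen-wide mean plus 3 SD, cut at about 13% in these data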;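 note: signal is the Cy5 over europium emission ratio at 671 and 618 nm; 0% = plate median of compound wells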
SIAE inh – inhibitors of human sialic acid acetylesterase SIAE; SIAE FP-Rh probe binding, fluorescence polarization; 370,000 tested, 0.69% active; inhibition, % at 9.66 µM;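 active = inhibition above a cutoff: mean of compounds within the control limits plus 3 SD of those, cut at about 17% in these data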;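 note: 0% = plate median of compound wells and 100% = probe without SIAE protein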
TCR CD3 inh – human TCR-CD3 binding inhibition; inhibition, % at 9.4 µM; AID 651800; 360,000 tested, 0.37% active; TAMRA-labeled TCR probe fluorescence, biochemical; in the data active = inhibition above about 19%;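 note: recombinant mutant TCR 2C K166C tagged with TAMRA read by polarization; 0% = receptor in buffer alone and 100% = receptor with positive control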
IN multimer act – counter-screen for LEDGF/p75 integration inhibitors: HIV-1 integrase multimerization activators; 2,000 tested, 17% active; shares compounds with LEDGF integ inh; AID 1053131; activation, % at 7.7 µM; TR-FRET HIV-1 integrase multimerization, biochemical; in the data active = activation above about 8.9%
TR-FRET interf – counter-screen for LEDGF/p75 integration inhibitors: TR-FRET optical interference. shares compounds with LEDGF integ inh. TR-FRET optical interference counterscreen, HIV-1 IN multimerization. inhibition, % at 7.7 µM. 2,000 tested, under 10 active;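 active = inhibition above the mean over all tested compounds plus 3 SD, which no compound reached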;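 note: 0% = integrase with antibodies and DMSO and 100% = antibodies without integrase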
LEDGF integ conf – confirmation of HIV-1 LEDGF/p75-dependent integration inhibitors; shares compounds with LEDGF integ inh; TR-FRET LEDGF/p75-dependent HIV-1 integration, biochemical; inhibition, % at 3.7 µM; 2,000 tested, 36% active; AID 1053136; in the data active = inhibition above about 14%
* marks the source's active call; other numbers are inactive results; . = no result shown. In the library only some 2.2% were active in any assay of this set; here they are far more common.

SMILES	TDP2 absorb	HTRA1 inhibitor	mABHD4 FP	LEDGF integ inh	SIAE inh	TCR CD3 inh	IN multimer act	TR-FRET interf	LEDGF integ conf
CCOCCC(=O)Nc1ccc2c(c1)c(=O)n(C)n2-c1ccccc1F	1	.	3	-3	0	4	.	.	.
O=C(Nc1ccccc1C(=O)N1CCN(c2cccc(Cl)c2)CC1)C1=CSCCO1	7	-6	4	81*	-5	6	-1	7	0
C=CCNC(=S)N1N=C(c2ccco2)CC1c1ccco1 (configuration not stated)	7	-4	2	17*	13	3	2	-8	7
Nc1c(C(=O)N/N=C/c2cccnc2)oc2nc(-c3ccco3)cc(-c3ccco3)c12	4	.	23	53*	5	16	40*	-199	91*
COc1ccc(CCNC(=O)c2cc(Cl)nc3ccccc23)cc1	-13	2	7	15*	1	12	1	-3	-8
CC1CCCCN1C(=O)COC(=O)C1CCN(S(=O)(=O)c2ccc3c(c2)OCCO3)CC1 (configuration not stated)	8	-1	2	-1	3	4	.	.	.
CC1CCN(C(=O)c2[nH]cnc2C(=O)NC2CCN(C(=O)OC(C)(C)C)CC2)CC1	2	-3	6	17*	-1	1	-1	5	-1
COCCN(C)Cc1nc(C(c2ccccc2)c2ccccc2)no1	-8	4	0	6	-2	3	.	.	.
O=C1C2C3C=CC(C3)C2C(=O)N1c1ccccc1OS(=O)(=O)c1ccccc1 (configuration not stated)	3	-5	10	21*	8	-6	0	1	-3
Cc1cc(C)cc(NC2=CC(=O)CC(c3ccco3)C2)c1 (configuration not stated)	1	-3	8	4	6	-1	.	.	.
O=[N+]([O-])c1ccc(O)c(/C=N/n2c(CO)nc3ccccc32)c1	-10	4	4	-1	1	-5	.	.	.
CCCCN(C=O)c1c(CC)nc2c(OCC3CCCCC3)cccn12	-11	.	4	4	8	2	.	.	.
CCCCCCCCNC(=O)C1CSCCS(=O)(=O)N1Cc1ccc(F)cc1 (configuration not stated)	5	.	5	0	-7	.	.	.	.
COc1ccc(NC(=S)N(CCCN2CCCCC2)Cc2cccs2)cc1	-1	-1	8	87*	0	0	0	-2	-6
O=C(Nc1c(-c2ccc(C(F)(F)F)cc2)nc2ncccn12)c1ccc(F)cc1	10	.	6	-1	0	.	.	.	.
CCOC(=O)C1=CCN(S(=O)(=O)c2ccc(Br)cc2)C1c1ccc(F)cc1 (configuration not stated)	11	.	-9	-4	1	-3	.	.	.
CC(C)(C)OC(=O)N1Cc2ccccc2C[C@H]1C(=O)NC1CCCC1	-2	3	-7	53*	2	1	0	0	-2
O=C(CS(=O)(=O)Cc1ccccc1)Nc1ccc(Cl)cn1	15	-2	0	88*	5	-1	5	-19	2
Cn1c(=O)c2c(SCC(=O)Nc3ccccc3F)nc(C3CC3)nc2n(C)c1=O	-10	7	-9	-2	1	2	.	.	.
COc1cccc(SCc2noc(C(=O)NCc3ccccc3)c2C(=O)NCc2ccccc2)c1	8	-9	0	48*	3	7	-1	7	-5
